In article PMC5788574 (The Journal of comparative neurology, 2017):

Columns and labels:
[1] = partial agonist; ref Niaura, Jones, & Kirkpatrick, 2006; cited from earlier work
[2] = system: α4β2* nAChRs; test: Human brain [18F]Nifene PET, distribution volume ratio; assay type: in vivo; details: for DVR ATR / DVR CB / DVR Frontal cortex / DVR LG / DVR OG / DVR Pit / DVR Red Nucleus / DVR SLF / DVR SN/VTA / DVR Thalamus: corpus callosum reference
Summary of the method: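 Eight healthy volunteers (4 male, 4 female), 21–69 years. Bolus of about 185 MBq radiotracer, then 90 min dynamic 3-D acquisition on an HR+ scanner. Frames were […], reconstructed by filtered back projection with a 4 mm Gaussian filter. FreeSurfer regions came from coregistered 3 T MRI. Parametric DVR images were made by MRTM2 with corpus callosum as reference.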

[3] = Tolerability of [18F]Nifene in human PET subjects; assay type: in vivo; details: 185 MBq, <0.10 μg per injection
Summary of the method: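 Healthy volunteers aged 21–69 (4 male, 4 female) studied under an FDA investigational new drug application. Each received a bolus of about 185 MBq radiotracer in sterile saline. Vital signs and laboratory results were assessed for adverse or clinically detectable pharmacologic effects.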

[4] = system: α4β2* nAChRs; test: Mouse brain [18F]Nifene PET/CT; assay type: in vivo; details: mouse PET
Summary of the method: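 BALB/c mice (25–30 g) were induced with 4% isoflurane and kept on 2% during the scan. A bolus of about 9.25 MBq radiotracer was followed by dynamic acquisition for up to 120 min, then CT for attenuation correction. Images were coregistered to an MRI mouse template. Time-activity curves came from atlas-guided VOIs without partial volume correction. Logan noninvasive DVR, with BPND = DVR−1.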

[5] = system: α4β2* nAChRs; test: Rat brain [18F]Nifene PET/CT; assay type: in vivo; details: rat PET
Summary of the method: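 Sprague-Dawley rats (250–400 g) were induced with 4% isoflurane and kept on 2.5% during the scan. A bolus of about 24 MBq radiotracer was followed by dynamic acquisition for up to 120 min, then CT for attenuation correction. Images were normalized to stereotaxic space via an MRI rat template. Time-activity curves came from atlas-guided VOIs without partial volume correction. Logan noninvasive DVR, with BPND = DVR−1.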

[6] = system: α4β2* nAChRs; test: Rhesus monkey brain [18F]Nifene PET; assay type: in vivo, rhesus monkey (Macaca mulatta)
Summary of the method: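 Rhesus monkeys (8–10 kg) had ketamine/xylazine IM, or ketamine/atropine IM plus 1–2% isoflurane. A bolus of about 48–111 MBq radiotracer was followed by at least 120 min acquisition on an HR+ or microPET scanner. Data were binned into 23 frames and reconstructed by filtered back projection. Circular ROIs on cerebellum, thalamus, lateral geniculate and cortex gave time-activity curves and BPND.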

[7] = system: α4β2* nAChRs; test: [18F]Nifene PET across species; assay type: in vivo; details: all species (mice, rats, monkeys, and humans)
[8] = after intravenous administration; ref Kant et al., 2011; cited from earlier work
[9] = human PET, females Avg±SD (4 subjects)
[10] = human PET, males Avg±SD (4 subjects)
[11] = human PET, males Avg±SD (4 subjects), listed as 18F-Nifene

Q: Which “in vivo efficacy compared to nicotine” value [1] does the source give for c1cnc2cc3c(cc2n1)[C@@H]1CNC[C@H]3C1 [varen-cline] here?
A: Its value is 30–60%.

Q: For [18F]c1ncccc1OC[C@@H]1C=CCN1 [[^18F]Nifene, 2-[18F]fluoro-3-[2-((S)-3-pyrrolinyl)methoxy]pyridine], which Binding in habenula ([2]; human PET) is on record?
A: Its Binding in habenula is “low levels”.

Q: And the “Ratio of thalamus to corpus callosum” value ([2]; human PET)?
A: Its value is 2.6.

Q: What about the “DVR, anterior thalamic radiation (white matter)” value ([2]; human PET, all subjects) of the same molecule?
A: The value was ~ 1.6.

Q: And the “DVR, red nucleus” value ([2]; human PET, all subjects)?
A: Its value is 1.6–1.7.

Q: What about the “DVR, superior longitudinal fasciculus” value ([2]; human PET, all subjects) of the same molecule?
A: Its value is ~ 1.5.

Q: And the “DVR ATR” value [2, 9]?
A: The value was 1.67.

Q: What about the “DVR CB” value [2, 9] of the same molecule?
A: Its value is 1.54 ± 0.25.

Q: What about the “DVR Frontal cortex” value [2, 9] of the same molecule?
A: The value was 1.38 ± 0.15.

Q: And the “DVR LG” value [2, 9]?
A: The value was 2.46 ± 0.07.

Q: And the “DVR OG” value [2, 9]?
A: Its value is 1.41.

Q: And the “DVR Pit” value [2, 9]?
A: Its value is 1.57.

Q: And the “DVR Red Nucleus” value [2, 9]?
A: The value was 1.73.

Q: What about the “DVR SLF” value [2, 9] of the same molecule?
A: The value was 1.55.

Q: And the “DVR SN/VTA” value [2, 9]?
A: Its value is 1.75 ± 0.09.

Q: What about the “DVR Thalamus” value [2, 9] of the same molecule?
A: Its value is 2.58 ± 0.11.

Q: What about the “DVR ATR” value [2, 10] of the same molecule?
A: The value was 1.58.

Q: What about the “DVR CB” value [2, 10] of the same molecule?
A: Its value is 1.42 ± 0.18.

Q: And the “DVR Frontal cortex” value [2, 10]?
A: Its value is 1.31 ± 0.11.

Q: What about the “DVR LG” value [2, 10] of the same molecule?
A: Its value is 2.17 ± 0.08.

Q: And the “DVR OG” value [2, 10]?
A: Its value is 1.31.

Q: And the “DVR Pit” value [2, 10]?
A: Its value is 1.45.

Q: What about the “DVR Red Nucleus” value [2, 10] of the same molecule?
A: The value was 1.56.

Q: What about the “DVR SLF” value [2, 10] of the same molecule?
A: The value was 1.38.

Q: What about the “DVR SN/VTA” value [2, 10] of the same molecule?
A: Its value is 1.60 ± 0.08.

Q: What about the “DVR Thalamus” value [2, 10] of the same molecule?
A: Its value is 2.24 ± 0.10.

Q: What about the “DVR ATR” value [2, 11] of the same molecule?
A: Its value is 1.58 ± 0.13.

Q: And the “DVR OG” value [2, 11]?
A: The value was 1.31 ± 0.12.

Q: What about the “DVR Pit” value [2, 11] of the same molecule?
A: Its value is 1.45 ± 0.22.

Q: What about the “DVR Red Nucleus” value [2, 11] of the same molecule?
A: The value was 1.56 ± 0.13.

Q: What about the “DVR SLF” value [2, 11] of the same molecule?
A: The value was 1.38 ± 0.15.

Q: What about the “DVR ATR” value ([2]; human one PET) of the same molecule?
A: The value was 1.68.

Q: And the “DVR CB” value ([2]; human one PET)?
A: Its value is 1.40.

Q: And the “DVR Frontal cortex” value ([2]; human one PET)?
A: The value was 1.29.

Q: What about the “DVR LG” value ([2]; human one PET) of the same molecule?
A: Its value is 2.17.

Q: And the “DVR OG” value ([2]; human one PET)?
A: The value was 1.41.

Q: And the “DVR Pit” value ([2]; human one PET)?
A: The value was 1.62.

Q: And the “DVR Red Nucleus” value ([2]; human one PET)?
A: Its value is 1.64.

Q: What about the “DVR SLF” value ([2]; human one PET) of the same molecule?
A: The value was 1.55.

Q: What about the “DVR SN/VTA” value ([2]; human one PET) of the same molecule?
A: The value was 1.53.

Q: What about the “DVR Thalamus” value ([2]; human one PET) of the same molecule?
A: The value was 2.25.

Q: What about the “DVR ATR” value ([2]; human seven PET) of the same molecule?
A: The value was 1.45.

Q: And the “DVR CB” value ([2]; human seven PET)?
A: The value was 1.50.

Q: And the “DVR Frontal cortex” value ([2]; human seven PET)?
A: Its value is 1.34.

Q: And the “DVR LG” value ([2]; human seven PET)?
A: Its value is 2.17.

Q: What about the “DVR OG” value ([2]; human seven PET) of the same molecule?
A: Its value is 1.33.

Q: What about the “DVR Pit” value ([2]; human seven PET) of the same molecule?
A: The value was 1.63.

Q: What about the “DVR Red Nucleus” value ([2]; human seven PET) of the same molecule?
A: Its value is 1.37.

Q: And the “DVR SLF” value ([2]; human seven PET)?
A: The value was 1.18.

Q: What about the “DVR SN/VTA” value ([2]; human seven PET) of the same molecule?
A: Its value is 1.68.

Q: And the “DVR Thalamus” value ([2]; human seven PET)?
A: The value was 2.13.

Q: What about the “DVR ATR” value ([2]; human three PET) of the same molecule?
A: Its value is 1.47.

Q: And the “DVR CB” value ([2]; human three PET)?
A: Its value is 1.18.

Q: And the “DVR Frontal cortex” value ([2]; human three PET)?
A: The value was 1.17.

Q: What about the “DVR LG” value ([2]; human three PET) of the same molecule?
A: Its value is 2.08.

Q: What about the “DVR OG” value ([2]; human three PET) of the same molecule?
A: Its value is 1.14.

Q: And the “DVR Pit” value ([2]; human three PET)?
A: The value was 1.17.

Q: And the “DVR Red Nucleus” value ([2]; human three PET)?
A: Its value is 1.56.

Q: And the “DVR SLF” value ([2]; human three PET)?
A: Its value is 1.36.

Q: And the “DVR SN/VTA” value ([2]; human three PET)?
A: Its value is 1.55.

Q: What about the “DVR Thalamus” value ([2]; human three PET) of the same molecule?
A: The value was 2.22.

Q: And the “DVR ATR” value ([2]; human two PET)?
A: The value was 1.69.

Q: What about the “DVR CB” value ([2]; human two PET) of the same molecule?
A: The value was 1.61.

Q: And the “DVR Frontal cortex” value ([2]; human two PET)?
A: The value was 1.44.

Q: And the “DVR LG” value ([2]; human two PET)?
A: Its value is 2.26.

Q: What about the “DVR OG” value ([2]; human two PET) of the same molecule?
A: Its value is 1.35.

Q: What about the “DVR Pit” value ([2]; human two PET) of the same molecule?
A: The value was 1.36.

Q: And the “DVR Red Nucleus” value ([2]; human two PET)?
A: The value was 1.67.

Q: What about the “DVR SLF” value ([2]; human two PET) of the same molecule?
A: Its value is 1.43.

Q: And the “DVR SN/VTA” value ([2]; human two PET)?
A: Its value is 1.66.

Q: And the “DVR Thalamus” value ([2]; human two PET)?
A: Its value is 2.37.

Q: What about the “Tolerability in human subjects” value [3] of the same molecule?
A: Its value is “well tolerated in all the human subjects with no adverse side effects”.

Q: What about the “Tolerability in human subjects” value ([3]; listed as [^18F] Nifene) of the same molecule?
A: Its value is “well tolerated with no adverse effects”.

Q: What about the “Ratio of thalamus to cerebellum” value [4] of the same molecule?
A: Its value is 2.

Q: And the “Ratio of thalamus to cerebellum” value [5]?
A: Its value is 3.1.

Q: And the “Ratio of thalamus to cerebellum” value [6]?
A: Its value is 3.2.

Q: What about the “Thalamus reference region ratio” value [7] of the same molecule?
A: Its value is over 2.

Q: And the “Radioactive components in rat brain” value [8]?
A: The value was “the only radioactive component”.
